Source: ChEMBL document CHEMBL2407075, “Sulphonamido-quinoxalines: search for anticancer agent” (Eur J Med Chem, 2013)

Key:
Assay type in all cases: functional
TK-10 = assay: Growth inhibition of human TK10 cells assessed as cell growth at 10^-4 M after 48 hrs by sulforhodamine B assay; settings: TK-10, 48 h, read-out: Activity
OVCAR-3 [1] = assay: Growth inhibition of human OVCAR3 cells assessed as cell growth at 10^-4 M after 48 hrs by sulforhodamine B assay; settings: OVCAR-3, 48 h, read-out: Activity
U-251 [2] = assay: Growth inhibition of human U251 cells assessed as cell growth at 10^-4 M after 48 hrs by sulforhodamine B assay; settings: U-251, 48 h, read-out: Activity
SF-539 = assay: Growth inhibition of human SF539 cells assessed as cell growth at 10^-4 M after 48 hrs by sulforhodamine B assay; settings: SF-539, 48 h, read-out: Activity
HT-29 [3] = assay: Growth inhibition of human HT-29 cells assessed as cell growth at 10^-4 M after 48 hrs by sulforhodamine B assay; settings: HT-29, 48 h, read-out: Activity
In short: (§1)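 Five-dose screen at NCI. Cells in RPMI 1640 with 5% FBS and 2 mM L-glutamine, seeded at 5000–40,000 cells/well and grown 24 h at 37 °C, 5% CO2 before dosing, with time-zero plates TCA-fixed. Drug diluted from DMSO stock to 0.01, 0.1, 1, 10 and 100 µM final, 48 h. Cells fixed with cold TCA (10% final), stained with 0.4% SRB and read at 515 nm. Percent growth from Tz, control and test absorbances; GI50, TGI and LC50 from dose-response curves.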

HCT-15 = assay: Growth inhibition of human HCT15 cells assessed as cell growth at 10^-4 M after 48 hrs by sulforhodamine B assay; settings: HCT-15, 48 h, read-out: Activity; in short: as §1
NCI-H460 [4] = assay: Growth inhibition of human NCI-H460 cells assessed as cell growth at 10^-4 M after 48 hrs by sulforhodamine B assay; settings: NCI-H460, 48 h, read-out: Activity
[5] = Growth inhibition of human Hs 578T cells assessed as cell growth at 10^-5 M after 48 hrs by sulforhodamine B assay; settings: read-out: Activity; in short: as §1
MDA-MB-231 = assay: Growth inhibition of human MDA-MB-231 cells assessed as cell growth at 10^-5 M after 48 hrs by sulforhodamine B assay; settings: MDA-MB-231, 48 h, read-out: Activity
ACHN = assay: Growth inhibition of human ACHN cells assessed as cell growth at 10^-5 M after 48 hrs by sulforhodamine B assay; settings: read-out: Activity
In short: (§2)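 Five-dose NCI-60 run (0.01, 0.1, 1, 10 and 100 µM, as 10-fold dilutions from a DMSO stock made at 400× the top final level). Cells were grown in RPMI 1640 with 5% FBS and 2 mM glutamine and plated for 24 h. They were then exposed for 48 h at 37 °C and 5% CO2. TCA fixation was followed by SRB staining with A515 read-out. Percent growth was taken relative to time-zero and control plates.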

SK-MEL-5 = assay: Growth inhibition of human SK-MEL-5 cells assessed as cell growth at 10^-5 M after 48 hrs by sulforhodamine B assay; settings: SK-MEL-5, 48 h, read-out: Activity
NCI-H522 [6] = assay: Growth inhibition of human NCI-H522 cells assessed as cell growth at 10^-5 M after 48 hrs by sulforhodamine B assay; settings: NCI-H522, 48 h, read-out: Activity
NCI-H460 [7] = assay: Growth inhibition of human NCI-H460 cells assessed as cell growth at 10^-5 M after 48 hrs by sulforhodamine B assay; settings: NCI-H460, 48 h, read-out: Activity
[8] = Growth inhibition of human EKVX cells assessed as cell growth at 10^-5 M after 48 hrs by sulforhodamine B assay; settings: read-out: Activity; in short: as §1
[9] = Growth inhibition of human Hs 578T cells assessed as cell growth at 10^-6 M after 48 hrs by sulforhodamine B assay; settings: read-out: Activity; in short: as §1
SN12C [10] = assay: Growth inhibition of human SN12C cells assessed as cell growth at 10^-6 M after 48 hrs by sulforhodamine B assay; settings: read-out: Activity
OVCAR-3 [11] = assay: Growth inhibition of human OVCAR3 cells assessed as cell growth at 10^-6 M after 48 hrs by sulforhodamine B assay; settings: OVCAR-3, 48 h, read-out: Activity
MDA-MB-435 = assay: Growth inhibition of human MDA-MB-435 cells assessed as cell growth at 10^-6 M after 48 hrs by sulforhodamine B assay; settings: MDA-MB-435, 48 h, read-out: Activity
SW-620 = assay: Growth inhibition of human SW620 cells assessed as cell growth at 10^-6 M after 48 hrs by sulforhodamine B assay; settings: SW-620, 48 h, read-out: Activity
HT-29 [12] = assay: Growth inhibition of human HT-29 cells assessed as cell growth at 10^-6 M after 48 hrs by sulforhodamine B assay; settings: HT-29, 48 h, read-out: Activity; in short: as §1
COLO 205 = assay: Growth inhibition of human COLO205 cells assessed as cell growth at 10^-6 M after 48 hrs by sulforhodamine B assay; settings: COLO 205, 48 h, read-out: Activity; in short: as §2
A549 = assay: Growth inhibition of human A549/ATCC cells assessed as cell growth at 10^-6 M after 48 hrs by sulforhodamine B assay; settings: A549, 48 h, read-out: Activity; in short: as §2
U-251 [13] = assay: Growth inhibition of human U251 cells assessed as cell growth at 10^-7 M after 48 hrs by sulforhodamine B assay; settings: U-251, 48 h, read-out: Activity
DU-145 = assay: Growth inhibition of human DU145 cells assessed as cell growth at 10^-8 M after 48 hrs by sulforhodamine B assay; settings: DU-145, 48 h, read-out: Activity; in short: as §2
SN12C [14] = assay: Growth inhibition of human SN12C cells assessed as cell growth at 10^-8 M after 48 hrs by sulforhodamine B assay; settings: read-out: Activity
LOX IMVI = assay: Growth inhibition of human LOXIMVI cells assessed as cell growth at 10^-8 M after 48 hrs by sulforhodamine B assay; settings: read-out: Activity
SNB-75 = assay: Growth inhibition of human SNB75 cells assessed as cell growth at 10^-8 M after 48 hrs by sulforhodamine B assay; settings: SNB-75, 48 h, read-out: Activity
SR = assay: Growth inhibition of human SR cells assessed as cell growth at 10^-8 M after 48 hrs by sulforhodamine B assay; settings: read-out: Activity
RPMI-8226 = assay: Growth inhibition of human RPMI8226 cells assessed as cell growth at 10^-8 M after 48 hrs by sulforhodamine B assay; settings: RPMI-8226, 48 h, read-out: Activity
U-251 [15] = assay: Growth inhibition of human U251 cells after 48 hrs by sulforhodamine B assay; settings: U-251, 48 h; for CC50: read-out: LC50 (the source's name)
In short: (§3)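 Adherent cells in RPMI 1640 with 5% FBS and 2 mM L-glutamine were plated at 5000–40,000 cells/well and grown 24 h. Five concentrations (0.01–100 µM, DMSO stock) were added for 48 h at 37 °C. Cells were fixed with cold TCA (10% final) and stained with SRB, read at 515 nm. GI50 came from log concentration–growth curves against time-zero and control plates.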

NCI-H522 [16] = assay: Growth inhibition of human NCI-H522 cells after 48 hrs by sulforhodamine B assay; settings: NCI-H522, 48 h; for CC50: read-out: LC50 (the source's name); in short: as §3

O=S(=O)(Nc1ccc(Cl)cc1)c1ccc2nc(-c3ccccc3)c(-c3ccccc3)nc2c1
growth at 100 µM (TK-10): 86% | growth at 100 µM (OVCAR-3 [1]): 65% | growth at 100 µM (U-251 [2]): 75% | growth at 100 µM (SF-539): 73% | growth at 100 µM (HT-29 [3]): 53% | growth at 100 µM (HCT-15): 68% | growth at 100 µM (NCI-H460 [4]): 68% | growth at 10 µM [5]: 3% | growth at 10 µM (MDA-MB-231): -78% | growth at 10 µM (ACHN): 6% | growth at 10 µM (SK-MEL-5): -99% | growth at 10 µM (NCI-H522 [6]): -34% | growth at 10 µM (NCI-H460 [7]): -18% | growth at 10 µM [8]: -7% | growth at 1 µM [9]: 76% | growth at 1 µM (SN12C [10]): 93% | growth at 1 µM (OVCAR-3 [11]): 94% | growth at 1 µM (MDA-MB-435): 92% | growth at 1 µM (SW-620): 88% | growth at 1 µM (HT-29 [12]): 85% | growth at 1 µM (COLO 205): 103% | growth at 1 µM (A549): 87% | growth at 0.1 µM (U-251 [13]): 94% | growth at 0.01 µM (DU-145): 105% | growth at 0.01 µM (SN12C [14]): 95% | growth at 0.01 µM (LOX IMVI): 99% | growth at 0.01 µM (SNB-75): 75% | growth at 0.01 µM (SR): 92% | growth at 0.01 µM (RPMI-8226): 103% | CC50 (U-251 [15]): > 100 µM | CC50 (NCI-H522 [16]): > 100 µM

O=S(=O)(Nc1ccccn1)c1ccc2nc(-c3ccccc3)c(-c3ccccc3)nc2c1
growth at 100 µM (TK-10): 54% | growth at 100 µM (OVCAR-3 [1]): 45% | growth at 100 µM (U-251 [2]): 47% | growth at 100 µM (SF-539): 54% | growth at 100 µM (HT-29 [3]): 24% | growth at 100 µM (HCT-15): 63% | growth at 100 µM (NCI-H460 [4]): 65% | growth at 10 µM [5]: -11% | growth at 10 µM (MDA-MB-231): -60% | growth at 10 µM (ACHN): 6% | growth at 10 µM (SK-MEL-5): -93% | growth at 10 µM (NCI-H522 [6]): -42% | growth at 10 µM (NCI-H460 [7]): 1% | growth at 10 µM [8]: -2% | growth at 1 µM [9]: 65% | growth at 1 µM (SN12C [10]): 91% | growth at 1 µM (OVCAR-3 [11]): 92% | growth at 1 µM (MDA-MB-435): 91% | growth at 1 µM (SW-620): 87% | growth at 1 µM (HT-29 [12]): 79% | growth at 1 µM (COLO 205): 94% | growth at 1 µM (A549): 96% | growth at 0.1 µM (U-251 [13]): 97% | growth at 0.01 µM (DU-145): 102% | growth at 0.01 µM (SN12C [14]): 95% | growth at 0.01 µM (LOX IMVI): 97% | growth at 0.01 µM (SNB-75): 85% | growth at 0.01 µM (SR): 93% | growth at 0.01 µM (RPMI-8226): 108% | GI50 (U-251 [15]): 2.61 µM | TGI (U-251 [15]): > 100 µM | CC50 (U-251 [15]): > 100 µM | GI50 (NCI-H522 [16]): 1.6 µM | CC50 (NCI-H522 [16]): > 100 µM
